Results reported in ChEMBL document CHEMBL1151765, “Rational design of substituted diarylureas: a scaffold for binding to G-quadruplex motifs” (J Med Chem, 2008).
Calls of active or inactive are those of the source. The calls are words filed in the database; no cut-off is given here.

Key:
[1] = biological target: T1, Telomerase reverse transcriptase (Homo sapiens, UniProt O14746); assay: Inhibition of telomerase by TRAP-LIG assay
[2] = Stabilization of d[AGAG3AG2GCGCTG3AG2AG3GCT] sequence of c-kit1 G-quadruplex DNA assessed as change in melting temperature at 1 uM by FRET assay
Summary of the method: (§1)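 Dual-labelled FAM/TAMRA oligos at 400nM in 60mM KCl potassium cacodylate buffer, pH 7.4, heated to 85 °C for 10 min, then cooled. Ligand added to 1µM; buffer alone as negative control. Excitation 450–495nm, emission read at 515–545nm every 0.5 °C from 30–100 °C. ΔTm is ligand Tm minus control Tm, from four experiments ± maximum sd; c-kit1 curves fitted to sigmoids.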

[3] = Stabilization of d[G3(T2AG3)3] sequence of F21T telomeric G-quadruplex DNA assessed as change in melting temperature at 1 uM by FRET assay
Summary of the method: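 Dual-labelled oligo (5′-FAM, 3′-TAMRA) at 400nM in FRET buffer (60mM KCl, K cacodylate, pH 7.4), heated to 85 °C for 10 min, cooled to room temperature. Ligand added from DMSO dilution. Excitation 450–495nm, emission 515–545nm, read every 0.5 °C from 30–100 °C. ΔTm from four experiments: averaged ligand Tm minus averaged buffer-control Tm, ± maximum sd.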

[4] = Stabilization of d[C3G3CG3CGCGAG3AG4AG2] sequence of c-kit2 G-quadruplex DNA assessed as change in melting temperature at 1 uM by FRET assay; summary of the method: as §1
[5] = Stabilization of d[(TA)2GC(TA)2T6(TA)2]GC(TA)2 sequence of duplex DNA assessed as change in melting temperature at 1 uM by FRET assay; summary of the method: as §1
[6] = Stabilization of d[G3(T2AG3)3] sequence of F21T telomeric G-quadruplex DNA assessed as change in melting temperature at 1 uM by FRET assay relative to BRACO-19 in presence of calf thymus DNA
Summary of the method: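 F21T FRET melting with ligand at 1µM in the presence of calf thymus DNA competitor at increasing bp concentrations. Retained stabilization, from three experiments, normalized to the ligand's ΔTm with no competitor (100%) ± normalized sd.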

[7] = species on record: Homo sapiens; assay: Binding affinity to biotin-labeled human telomeric d[AG3(T2AG3)3] sequence by surface plasmon resonance analysis
Summary of the method: (§2)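 Streptavidin chip with 5′-biotinylated DNA immobilized to 350-400 RU; blank reference flow cell. Run in 10mM HEPES, 100mM KCl, 3mM EDTA, P20 surfactant, pH 7.3, 25°C. Ligand 1nM to 10µM (from 20mM DMSO stock) injected at 50µl/min for 5–10 min to steady state, then 10 min buffer dissociation; glycine pH 2.0 regeneration between cycles.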

[8] = Binding affinity to biotin-labeled d[(AG3)2CGCTG3AG2AG3] sequence of c-kit1 G-quadruplex DNA by surface plasmon resonance analysis; summary of the method: as §2
[9] = Binding affinity to biotin-labeled d[(CG3)2CGCGAG3AG4] sequence of c-kit2 G-quadruplex DNA by surface plasmon resonance analysis; summary of the method: as §2
[10] = Binding affinity to biotin-labeled d[(AG3TG4)2A] sequence of c-myc G-quadruplex DNA by surface plasmon resonance analysis; summary of the method: as §2
[11] = Binding affinity to biotin-labeled d[CGA2T2CGTCTC2GA2T2CG] sequence of duplex DNA by surface plasmon resonance analysis; summary of the method: as §2
[12] = Selectivity ratio of equilibrium binding constant K for human telomeric d[AG3(T2AG3)3] sequence to equilibrium binding constant K for d[CGA2T2CGTCTC2GA2T2CG] sequence of duplex DNA
[13] = Selectivity ratio of equilibrium binding constant K for d[(AG3)2CGCTG3AG2AG3] sequence of c-kit1 G-quadruplex DNA to equilibrium binding constant K for d[CGA2T2CGTCTC2GA2T2CG] sequence of duplex DNA
[14] = Selectivity ratio of equilibrium binding constant K for d[(CG3)2CGCGAG3AG4] sequence of c-kit2 G-quadruplex DNA to equilibrium binding constant K for d[CGA2T2CGTCTC2GA2T2CG] sequence of duplex DNA
[15] = Selectivity ratio of equilibrium binding constant K for d[(AG3TG4)2A] sequence of c-myc G-quadruplex DNA to equilibrium binding constant K for d[CGA2T2CGTCTC2GA2T2CG] sequence of duplex DNA
[16] = biological target: T1, Telomerase reverse transcriptase; assay: Inhibition of telomerase at 50 uM by TRAP-LIG assay relative to control
[17] = system: MCF7; assay: Cytotoxicity against human MCF7 cells after 96 hrs by SRB assay; format: functional, cell-based; details: MCF7, 96 h
[18] = system: A549; assay: Cytotoxicity against human A549 cells after 96 hrs by SRB assay; format: functional, cell-based; details: A549, 96 h
[19] = Cytotoxicity against human WI38 cells after 96 hrs by SRB assay; format: cell-based; details: WI-38, 96 h
[20] = system: MCF7; assay: Cytotoxicity against human MCF7 cells assessed as population doubling at 1 uM after 1 week […] relative to control; format: functional
Summary of the method: (§3)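 MCF7 cells (1×10^5) treated with sub-cytotoxic ligand concentrations for 1 week, biweekly dosing. Cells counted by haemocytometer; population doublings n = (log Pn – log P0)/log2. Values normalized to vehicle control (100%) ± sd, two independent concentrations per ligand.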

[21] = system: MCF7; assay: Cytotoxicity against human MCF7 cells assessed as population doubling at 1.75 uM after 1 week […] relative to control; format: functional; summary of the method: as §3
[22] = system: MCF7; assay: Cytotoxicity against human MCF7 cells assessed as population doubling at 2.25 uM after 1 week […] relative to control; format: functional; summary of the method: as §3
[23] = system: MCF7; assay: Cytotoxicity against human MCF7 cells assessed as cell senescence at 1.75 uM after 1 week by beta-galactosidase assay; format: functional
[24] = system: MCF7; assay: Cytotoxicity against human MCF7 cells assessed as cell senescence at 2.25 uM after 1 week by beta-galactosidase assay; format: functional
[25] = system: MCF7; assay: Selectivity ratio of IC50 for human MCF7 cells to IC50 for human WI38 cells
[26] = system: A549; assay: Selectivity ratio of IC50 for human A549 cells to IC50 for human WI38 cells
[27] = system: MCF7; assay: Cytotoxicity against human MCF7 cells assessed as population doubling at 3.50 uM after 1 week […] relative to control; format: functional; summary of the method: as §3
[28] = system: MCF7; assay: Cytotoxicity against human MCF7 cells assessed as population doubling at 2 uM after 1 week […] relative to control; format: functional; summary of the method: as §3
[29] = system: MCF7; assay: Cytotoxicity against human MCF7 cells assessed as cell senescence at 3.5 uM after 1 week by beta-galactosidase assay; format: functional
[30] = system: MCF7; assay: Cytotoxicity against human MCF7 cells assessed as cell senescence at 2 uM after 1 week by beta-galactosidase assay; format: functional
[31] = system: MCF7; assay: Cytotoxicity against human MCF7 cells assessed as population doubling at 5 uM after 1 week […] relative to control; format: functional; summary of the method: as §3
[32] = system: MCF7; assay: Cytotoxicity against human MCF7 cells assessed as population doubling at 10 uM after 1 week […] relative to control; format: functional; summary of the method: as §3
[33] = system: MCF7; assay: Cytotoxicity against human MCF7 cells assessed as cell senescence at 5 uM after 1 week by beta-galactosidase assay; format: functional
[34] = system: MCF7; assay: Cytotoxicity against human MCF7 cells assessed as cell senescence at 10 uM after 1 week by beta-galactosidase assay; format: functional
[35] = system: MCF7; assay: Cytotoxicity against human MCF7 cells assessed as population doubling at 7 uM after 1 week […] relative to control; format: functional; summary of the method: as §3
[36] = system: MCF7; assay: Cytotoxicity against human MCF7 cells assessed as cell senescence at 1 uM after 1 week by beta-galactosidase assay; format: functional

T1 sequence (O14746 whole entry): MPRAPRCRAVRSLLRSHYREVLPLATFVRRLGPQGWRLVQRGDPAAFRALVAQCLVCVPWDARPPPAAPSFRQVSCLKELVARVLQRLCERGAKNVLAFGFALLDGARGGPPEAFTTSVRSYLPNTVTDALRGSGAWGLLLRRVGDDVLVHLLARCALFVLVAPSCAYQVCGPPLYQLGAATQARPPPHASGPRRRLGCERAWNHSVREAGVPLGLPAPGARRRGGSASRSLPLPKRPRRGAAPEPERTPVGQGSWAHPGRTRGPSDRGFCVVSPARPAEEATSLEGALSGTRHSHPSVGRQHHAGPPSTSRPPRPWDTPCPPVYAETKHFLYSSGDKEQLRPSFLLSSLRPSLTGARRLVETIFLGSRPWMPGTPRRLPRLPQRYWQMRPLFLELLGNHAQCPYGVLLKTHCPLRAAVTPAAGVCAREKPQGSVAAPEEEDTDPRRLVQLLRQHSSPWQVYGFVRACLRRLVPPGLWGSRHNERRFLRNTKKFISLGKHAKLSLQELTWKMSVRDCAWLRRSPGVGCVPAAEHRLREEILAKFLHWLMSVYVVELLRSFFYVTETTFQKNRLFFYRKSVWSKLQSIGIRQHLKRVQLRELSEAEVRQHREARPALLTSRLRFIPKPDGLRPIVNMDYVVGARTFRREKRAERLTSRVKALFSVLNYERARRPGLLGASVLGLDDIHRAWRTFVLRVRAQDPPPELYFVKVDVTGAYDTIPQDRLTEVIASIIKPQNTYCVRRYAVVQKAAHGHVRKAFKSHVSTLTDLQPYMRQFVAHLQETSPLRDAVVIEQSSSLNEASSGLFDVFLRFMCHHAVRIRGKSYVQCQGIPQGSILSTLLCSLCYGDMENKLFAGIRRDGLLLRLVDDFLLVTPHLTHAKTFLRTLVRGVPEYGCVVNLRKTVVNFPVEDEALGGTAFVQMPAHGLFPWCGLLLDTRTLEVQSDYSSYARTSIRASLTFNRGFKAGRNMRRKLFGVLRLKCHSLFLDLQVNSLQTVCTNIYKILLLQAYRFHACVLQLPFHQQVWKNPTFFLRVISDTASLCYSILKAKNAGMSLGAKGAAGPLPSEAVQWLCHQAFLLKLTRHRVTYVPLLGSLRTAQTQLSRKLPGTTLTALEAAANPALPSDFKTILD

SMILES | EC50 [1] [µM] | change in melting temperature (ΔTm) [2] [°C] | change in melting temperature (ΔTm) [3] [°C] | change in melting temperature (ΔTm) [4] [°C] | change in melting temperature (ΔTm) [5] [°C] | Activity [6] | KA [7] [×10⁶ /M] | KA [8] [×10⁶ /M] | KA [9] [×10⁶ /M] | KA [10] [×10⁶ /M] | KA [11] | Selectivity ratio [12] | Selectivity ratio [13] | Selectivity ratio [14] | Selectivity ratio [15] | inhibition [16] [%] | IC50 [17] [µM] | IC50 [18] [µM] | IC50 [19] [µM] | Ratio IC50 [26] | other results
C[n+]1ccc(-c2c3nc(c(-c4cc[n+](C)cc4)c4ccc([nH]4)c(-c4cc[n+](C)cc4)c4nc(c(-c5cc[n+](C)cc5)c5ccc2[nH]5)C=C4)C=C3)cc1 [TMPYP4 CHLORIDE] | 8.9 | – | – | – | – | – | – | – | – | – | – | – | – | – | – | – | – | – | – | – | –
O=C(CCN1CCCC1)Nc1ccc(NC(=O)c2cccc(NC(=O)Nc3cccc(C(=O)Nc4ccc(NC(=O)CCN5CCCC5)cc4)c3)c2)cc1 | > 50 | 10.2 | 13.5 | 18.7 | 0.4 | Active | 1.1 | 1.4 | 5 | 2.1 | < 1 ×10³ /M | > 400 | > 400 | > 400 | > 400 | 6 | 2.6 | 5.3 | 7.5 | – | Activity [20]: 110.4%; Activity [21]: 109.6%; Activity [22]: 66.5%; Activity [23]: 3.1%; Activity [24]: 2.4%
O=C(CN1CCCC1)Nc1cccc(NC(=O)c2ccc(NC(=O)Nc3ccc(C(=O)Nc4cccc(NC(=O)CN5CCCC5)c4)cc3)cc2)c1 | – | 0.7 | 1.8 | 2 | 2.5 | – | – | – | – | – | – | – | – | – | – | – | > 50 | > 50 | > 50 | 1 | Ratio IC50 [25]: 1
O=C(CCN1CCCCC1)Nc1ccc(NC(=O)c2cccc(NC(=O)Nc3cccc(C(=O)Nc4ccc(NC(=O)CCN5CCCCC5)cc4)c3)c2)cc1 | – | 7 | 5.2 | 7.1 | 0.1 | Active | – | – | – | – | – | – | – | – | – | – | 5.1 | > 50 | > 50 | 1 | Activity [27]: 84.3%; Activity [28]: 89.2%; Activity [29]: 1.33%; Activity [30]: 1.29%
O=C(CN1CCCC1)Nc1ccc(NC(=O)c2cccc(NC(=O)Nc3cccc(C(=O)Nc4ccc(NC(=O)CN5CCCC5)cc4)c3)c2)cc1 | > 50 | 3.6 | 7.9 | 11.3 | – | Active | 1.4 | 2.1 | 5.1 | 14 | < 1 ×10³ /M | > 400 | > 400 | > 400 | > 400 | 21 | 14.4 | > 50 | 16.4 | 0.3 | Activity [31]: 92.2%; Activity [32]: 73.1%; Activity [33]: 1%; Activity [34]: 1.7%
C[n+]1ccc(-c2c3nc(c(-c4cc[n+](C)cc4)c4ccc([nH]4)c(-c4cc[n+](C)cc4)c4ccc([nH]4)c(-c4cc[n+](C)cc4)c4nc2C=C4)C=C3)cc1 | – | – | – | – | – | – | – | – | – | – | – | – | – | – | – | – | – | – | – | – | Activity [16]: inactive
O=C(CCCN1CCCC1)Nc1ccc(NC(=O)c2cccc(NC(=O)Nc3cccc(C(=O)Nc4ccc(NC(=O)CCCN5CCCC5)cc4)c3)c2)cc1 | > 50 | 10.1 | 12 | 17.1 | – | Active | 0.4 | 0.4 | 3.1 | 0.9 | < 1 ×10³ /M | > 400 | > 400 | > 400 | > 400 | 36 | 11.1 | > 50 | > 50 | 1 | Activity [27]: 96%; Activity [35]: 81.5%; Activity [29]: 1.6%
O=C(CCN1CCCC1)Nc1cccc(NC(=O)c2ccc(NC(=O)Nc3ccc(C(=O)Nc4cccc(NC(=O)CCN5CCCC5)c4)cc3)cc2)c1 | – | 0.5 | 5.1 | 7.5 | 4.9 | – | – | – | – | – | – | – | – | – | – | – | 3.2 | 4.3 | > 50 | 11.6 | Ratio IC50 [25]: 15.6; Activity [20]: 82.9%; Activity [28]: 44%; Activity [36]: 3%; Activity [30]: 4.1%
CN(C)c1ccc(Nc2c3ccc(NC(=O)CCN4CCCC4)cc3nc3cc(NC(=O)CCN4CCCC4)ccc23)cc1 | 6.3 | 20.1 | 25.9 | 25.3 | 11.2 | Active | 31 | – | – | – | 0.5 ×10⁶ /M | – | – | – | – | – | – | – | 10.7 | 4.5 | Activity [16]: inactive; Ratio IC50 [25]: 4.3
